Experimental data taken from PubChem BioAssay AID588730 (Vanderbilt Specialized Chemistry Center, 2011).
Calls of active or inactive are those of the source.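 Rule for the calls: active = fold shift at most 0.5 or above 2, or agonist peak response under 75 or over 125 percent; inactive = the rest.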

Target: Metabotropic glutamate receptor 6 (Homo sapiens) (UniProt O15303)
Experiment: Human mGluR6 profiling panel, HEK/GIRK cell-based Tl+ flux, fold shift of glutamate response, mGluR5 PAM selectivity (AID 588730)
Conditions: HEK/GIRK hmGluR6, thallium flux, glutamate CRC fold shift, at 10 µM; for Emax: measured here: glutamate max response with compound
Procedure, shortened: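 System: HEK/GIRK cells expressing human mGlu6 receptor / Probe or stimulus: glutamate as agonist, 11-point concentration-response curve in thallium buffer / Compound: single test compound dose, 10 µM final, added before agonist / Technique: FluoZin2 thallium flux fluorescence / Measure: fold shift, ratio of control glutamate EC50 to EC50 with compound / Benchmarks: vehicle-treated reference curve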

Chain of Metabotropic glutamate receptor 6 (Homo sapiens) (O15303 whole entry, looked up): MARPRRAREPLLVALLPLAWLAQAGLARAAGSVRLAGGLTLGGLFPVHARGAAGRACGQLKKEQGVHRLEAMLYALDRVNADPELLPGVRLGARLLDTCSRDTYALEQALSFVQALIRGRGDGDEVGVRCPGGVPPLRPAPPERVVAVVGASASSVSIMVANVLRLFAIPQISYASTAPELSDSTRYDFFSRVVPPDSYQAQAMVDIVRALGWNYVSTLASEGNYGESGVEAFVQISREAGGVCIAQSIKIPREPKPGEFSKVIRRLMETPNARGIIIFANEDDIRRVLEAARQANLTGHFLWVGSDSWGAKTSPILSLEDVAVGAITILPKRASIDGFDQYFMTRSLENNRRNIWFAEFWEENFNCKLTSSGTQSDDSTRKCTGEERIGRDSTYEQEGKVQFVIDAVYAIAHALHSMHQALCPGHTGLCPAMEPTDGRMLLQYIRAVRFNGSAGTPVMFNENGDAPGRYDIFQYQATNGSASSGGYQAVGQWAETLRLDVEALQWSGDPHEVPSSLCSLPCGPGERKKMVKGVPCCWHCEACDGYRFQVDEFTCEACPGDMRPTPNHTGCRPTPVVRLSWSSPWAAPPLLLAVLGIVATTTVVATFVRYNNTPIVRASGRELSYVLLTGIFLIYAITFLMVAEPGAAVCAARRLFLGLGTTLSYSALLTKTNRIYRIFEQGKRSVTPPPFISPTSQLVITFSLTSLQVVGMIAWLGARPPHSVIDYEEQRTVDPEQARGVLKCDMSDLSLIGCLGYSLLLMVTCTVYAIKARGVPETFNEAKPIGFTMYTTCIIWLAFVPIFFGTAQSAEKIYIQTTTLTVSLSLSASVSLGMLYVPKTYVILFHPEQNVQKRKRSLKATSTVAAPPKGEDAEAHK

Row | fold shift | Emax [%] | SMILES
1 | 1.04 (inactive) | 93 | C[C@@H](NC(=O)c1ccc(C#Cc2cccc(F)c2)cn1)C(C)(C)O
2 | 0.98 (inactive) | 90 | CC1(NC(=O)c2ccc(C#Cc3cccc(F)c3)cn2)COC1
